We go through 13 compounds from ChEMBL document CHEMBL1127562, “N-substituted spirosuccinimide, spiropyridazine, spiroazetidine, and acetic acid aldose reductase inhibitors derived from isoquinoline-1,3-diones. 2” (J Med Chem, 1994).

In test [1] the test system is Rattus norvegicus. The test can be described thus: Tested for in vivo inhibition of galactitol accumulation in the sciatic nerve of galactose-fed rats at the dose of 47.9 (mg/kg/day). It counts as functional. In short, it runs like this:
(§1)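 Rats were given a 20% galactose diet for 4 days, with the test compound administered in the diet. Sciatic nerve galactitol accumulation was measured, and activity is given as % inhibition at the stated daily dose (mg/kg/day). Values are mean ± SEM, n = 6 animals; p < 0.01 unless indicated. NS means no significant inhibition of polyol accumulation.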

Test [2] deals with Rattus norvegicus. The test can be described thus: Tested for in vivo inhibition of galactitol accumulation in the lens of galactose-fed rats at the dose of 47.9 (mg/kg/day). It counts as functional, Lens of camera-type eye.
In test [3] the target is Aldo-keto reductase family 1 member B1 (Bos taurus) (UniProt P16116). The test can be described thus: Inhibition of aldose reductase activity in partially purified bovine lens preparation at 10e-5 M. In a few lines:
(§2)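 Partially purified bovine lens aldose reductase. Reduction of DL-glyceraldehyde substrate followed spectrophotometrically. Activity expressed as average inhibition at the tested concentrations, 1×10^-5, 1×10^-6, 1×10^-7 and 4×10^-6 M as printed; IC50 in M where given.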

In test [4] the test system is Rattus norvegicus. Nature of the test: Tested for in vivo inhibition of galactitol accumulation in the sciatic nerve of galactose-fed rats at the dose of 9.9 (mg/kg/day); NS=Not significant. It counts as functional, organism-based. In short, it runs like this: (§3)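 Rats fed a 20% galactose diet for 4 days, with test compound given in the diet at the stated daily dose (mg/kg/day). Read-out is inhibition of galactitol (polyol) accumulation in sciatic nerve. Values are % inhibition, mean ± SEM of six animals; p < 0.01 unless marked (some p < 0.05). NS = no significant inhibition of polyol accumulation. Tolrestat was the reference standard.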

The subject of test [5] is Rattus norvegicus. Nature of the test: Tested for in vivo inhibition of galactitol accumulation in the sciatic nerve of galactose-fed rats at the dose of 24.1 (mg/kg/day); NS=Not significant. Type of test: functional, organism-based. In a few lines: as §1
Test [6] concerns Rattus norvegicus. The test can be described thus: Tested for in vivo inhibition of galactitol accumulation in the lens of galactose-fed rats at the dose of 24.1 (mg/kg/day); NS=Not significant. Type of test: functional, organism-based. As to conditions: Lens of camera-type eye.
In test [7] the target is Aldo-keto reductase family 1 member B1 (Bos taurus) (UniProt P16116). The test can be described thus: Inhibition of aldose reductase activity in partially purified bovine lens preparation at 4*10 e-8 M.
Test [8] deals with Rattus norvegicus. The test can be described thus: Tested for in vivo inhibition of galactitol accumulation in the sciatic nerve of galactose-fed rats at the dose of 102.8 (mg/kg/day); NS=Not significant. Type of test: functional, organism-based. In short, it runs like this: as §1
In test [9] the test system is Rattus norvegicus. Nature of the test: Tested for in vivo inhibition of galactitol accumulation in the lens of galactose-fed rats at the dose of 102.8 (mg/kg/day); NS=Not significant. Type of test: functional, organism-based. The note with it: Lens of camera-type eye.
Test [10] concerns Rattus norvegicus. The test can be described thus: Tested for in vivo inhibition of galactitol accumulation in the sciatic nerve of galactose-fed rats at the dose of 55.4 (mg/kg/day); NS=Not significant. It counts as functional, organism-based. In a few lines:
as §3

Test [11] has as its system Rattus norvegicus. Nature of the test: Tested for in vivo inhibition of galactitol accumulation in the lens of galactose-fed rats at the dose of 55.4 (mg/kg/day); NS=Not significant. The note with it: Lens of camera-type eye. Type of test: functional, organism-based. In short, it runs like this: (§4)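 Galactosemic rats were fed 20% galactose for 4 days, with the compound mixed into the diet. […] galactitol accumulation was measured, and activity is given as % inhibition at the stated daily dose (mg/kg/day). Values are mean ± SEM of six animals; p < 0.01 unless indicated. NS means no significant inhibition of polyol accumulation.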

For test [12], the system named is Rattus norvegicus. The test can be described thus: Tested for in vivo inhibition of galactitol accumulation in the lens of galactose-fed rats at the dose of 24 (mg/kg/day); NS=Not significant. It counts as functional, organism-based. The note with it: Lens of camera-type eye.
Test [13] relates to Rattus norvegicus. The test can be described thus: Tested for in vivo inhibition of galactitol accumulation in the sciatic nerve of galactose-fed rats at the dose of 24; NS=Not significant. Type of test: functional, organism-based. In a few lines:
as §1

Test [14] has as its system Rattus norvegicus. Nature of the test: Tested for in vivo inhibition of galactitol accumulation in the sciatic nerve of galactose-fed rats at the dose of 47 (mg/kg/day); NS=Not significant. It counts as functional, organism-based. In a few lines: as §1
In test [15] the target is Aldo-keto reductase family 1 member B1 (Bos taurus) (UniProt P16116). Nature of the test: Compound was tested in vitro for inhibition of aldose reductase activity in partially purified bovine lens preparation at 10e-5 M; Not significant; NS=Not significant. In short, it runs like this:
as §2

In test [16] the test system is Rattus norvegicus. The test can be described thus: Tested for in vivo inhibition of galactitol accumulation in the sciatic nerve of galactose-fed rats. at the dose of 1.0 (mg/kg/day); NS=Not significant. Type of test: functional, organism-based. In a few lines:
as §3

The subject of test [17] is Rattus norvegicus. Nature of the test: Tested for in vivo inhibition of galactitol accumulation in the sciatic nerve of galactose-fed rats at the dose of 1.1 (mg/kg/day); NS=Not significant.
The test system of test [18] is Rattus norvegicus. Nature of the test: Tested for in vivo inhibition of galactitol accumulation in the sciatic nerve of galactose-fed rats at the dose of 24.8 (mg/kg/day); NS=Not significant. It counts as functional, organism-based. In a few lines:
as §1

Test [19] concerns Rattus norvegicus. The test can be described thus: Tested for in vivo inhibition of galactitol accumulation in the lens of galactose-fed rats at the dose of 24.8 (mg/kg/day); NS=Not significant. Type of test: functional, organism-based. The note with it: Lens of camera-type eye.
For test [20], the system named is Rattus norvegicus. Nature of the test: Tested for in vivo inhibition of galactitol accumulation in the lens of galactose-fed rats at the dose of 54 (mg/kg/day); NS=Not significant. Type of test: functional, organism-based. As to conditions: Lens of camera-type eye.
Test [21] deals with Rattus norvegicus. The test can be described thus: tTested for in vivo inhibition of galactitol accumulation in the sciatic nerve of galactose-fed rats at the dose of 54 (mg/kg/day); NS=Not significant. It counts as functional, organism-based. In short, it runs like this:
as §3

Test [22] relates to Rattus norvegicus. The test can be described thus: Tested for in vivo inhibition of galactitol accumulation in the sciatic nerve of galactose-fed rats at the dose of 87.3 (mg/kg/day); NS=Not significant. Type of test: functional, organism-based. In short, it runs like this:
as §3

Test [23] has as its system Rattus norvegicus. Nature of the test: Tested for in vivo inhibition of galactitol accumulation in the lens of galactose-fed rats at the dose of 87.3 (mg/kg/day); NS=Not significant. It counts as functional, organism-based. As to conditions: Lens of camera-type eye. In short, it runs like this:
as §4

In test [24] the test system is Rattus norvegicus. The test can be described thus: Tested for in vivo inhibition of galactitol accumulation in the lens of galactose-fed rats at the dose of 25.0 (mg/kg/day); NS=Not significant. Type of test: functional, organism-based. As to conditions: Lens of camera-type eye.
Test [25] has as its system Rattus norvegicus. Nature of the test: Tested for in vivo inhibition of galactitol accumulation in the sciatic nerve of galactose-fed rats. at the dose of 25.0 (mg/kg/day); NS=Not significant. It counts as functional, organism-based. In a few lines:
as §3

Molecules are shown by their SMILES. The source made the active and inactive calls. The calls are words filed in the database; no cut-off is given here.

As a reminder, the Inhibition is how much of the control response was suppressed. A low value points to a response near the control. By inhibition is commonly meant the drop in the measured response relative to a control, in per cent. Regarding `COC(=O)NC(=O)CC1C(=O)N(C)C(=O)c2ccc(C(F)(F)F)cc21` (centres undefined), the results for the Inhibition with Rattus norvegicus [1] and in the test with Rattus norvegicus [2] were 52% and 26%, respectively. In [3], this compound yielded an inhibition of 51%.

For `CON1C(=O)CC2(C(=O)N(Cc3ccc(Br)cc3F)C(=O)c3ccccc32)C1=O` (centres undefined), the inhibition entry (with Rattus norvegicus [4]; in [3]) was “inactive” each time.

As for `CONC(=O)CC1C(=O)N(Cc2ccc(Br)cc2F)C(=O)c2ccccc21` (centres undefined), the inhibition result in the test with Rattus norvegicus [5] and in the test on Rattus norvegicus [6] was “inactive” in each case. The inhibition in test [3] was found to be 45%.

`O=C(O)CC1C(=O)N(Cc2ccc(Br)cc2F)C(=O)c2ccccc21` (centres undefined) came in with an inhibition in test [7] of 50%. The inhibition entry with Rattus norvegicus [8] and in the test on Rattus norvegicus [9] was “inactive” in each case.

Turning to `O=C1c2ccccc2C2(CC(=O)N(NS(=O)(=O)C(F)(F)F)C2=O)C(=O)N1Cc1ccc(Br)cc1F` (centres undefined), the inhibition entry (in the test with Rattus norvegicus [10]; in test [3]; in the test with Rattus norvegicus [11]) was “inactive” in each case.

As for `O=C(O)CC1C(=O)N(Cc2nc3cc(C(F)(F)F)ccc3s2)C(=O)c2ccccc21` (centres undefined), the inhibition entry in the test on Rattus norvegicus [12] and with Rattus norvegicus [13] was “inactive” each time. Further, the inhibition in test [7] is 65%.

With `CN1C(=O)CC2(C(=O)N(Cc3ccc(Br)cc3F)C(=O)c3ccc(F)cc32)C(=O)N1C` (centres undefined), the inhibition result (in the test with Rattus norvegicus [14]; in [15]) was “inactive” in each case.

For the compound `CCCCN1C(=O)CC2(C1=O)C(=O)N(Cc1ccc(Br)cc1F)C(=O)c1ccc(F)cc12` (centres undefined), the inhibition entry (in test [3]; in the test on Rattus norvegicus [16]) was “inactive” in each case.

For `CCN1C(=O)CC2(C(=O)N(C)C(=O)c3ccc(Cl)cc32)C1=O` (centres undefined), the inhibition entry (in test [3]; in the test on Rattus norvegicus [17]) was “inactive” in each case.

With `CCNC(=O)CC1C(=O)N(Cc2ccc(Br)cc2F)C(=O)c2ccccc21` (centres undefined), the inhibition result (in test [3]; in the test on Rattus norvegicus [18]; with Rattus norvegicus [19]) was “inactive” each time.

For the compound `O=C1CC2(N1)C(=O)N(Cc1ccc(Br)cc1F)C(=O)c1ccc(F)cc12` (centres undefined), the inhibition entry with Rattus norvegicus [20] and in the test with Rattus norvegicus [21] was “inactive” in each case.

`CCN1C(=O)c2ccccc2C(CC(=O)NC(=O)OC)C1=O` (centres undefined): the inhibition entry (with Rattus norvegicus [22]; in the test on Rattus norvegicus [23]; in test [3]) was “inactive” throughout.

For the compound `O=C(O)CC1C(=O)N(Cc2ccc(Br)cc2F)C(=O)c2ccc(Cl)cc21` (centres undefined), the inhibition result with Rattus norvegicus [24] and in the test with Rattus norvegicus [25] was “inactive” each time. The same compound had an inhibition in test [7] of 57%.
